ChEMBL document CHEMBL1135142, “Synthesis and in vitro evaluation of N,N'-diphenyl and N-naphthyl-N'-phenylguanidines as N-methyl-D-aspartate receptor ion-channel ligands” (Bioorg Med Chem Lett, 2002)

Tests used:
[1] = Partition coefficient (logP); assay type: physicochemical; conditions: octanol/water
Summary of the method: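 Lipophilicity (log P) estimated by HPLC analysis.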

Glutamate NMDA receptor = assay: In vitro binding to N-methyl-D-aspartate glutamate receptor using [3H]MK-801 (1 nM) and rat brain membrane suspensions
Summary of the method: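 Test compounds displaced the radioligand, and IC₅₀ values were read from displacement curves. Ki was calculated from IC₅₀ by the Cheng–Prusoff method. Values are means of at least three experiments, with standard deviation.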

Structure (SMILES): Cc1cc(C)cc(N(C)C(=N)Nc2cccc3ccccc23)c1
- logP [1]: 2.94
- Ki (Glutamate NMDA receptor): 21.9 nM

Structure (SMILES): CN(C(=N)Nc1cccc2ccccc12)c1cccc(I)c1
- logP [1]: 2.94
- Ki (Glutamate NMDA receptor): 4.65 nM

Structure (SMILES): COc1cccc(N(C)C(=N)Nc2cccc3ccccc23)c1
- logP [1]: 2.26
- Ki (Glutamate NMDA receptor): 43.5 nM

Structure (SMILES): CSc1ccc(Cl)c(NC(=N)N(C)c2cccc(I)c2)c1
- logP [1]: 2.91
- Ki (Glutamate NMDA receptor): 3.48 nM

Structure (SMILES): CSc1ccc(Cl)c(NC(=N)N(C)c2cccc(F)c2)c1
- logP [1]: 2.34

Structure (SMILES): COc1cccc(N(C)C(=N)Nc2cc(SC)ccc2Cl)c1
- logP [1]: 2.34
- Ki (Glutamate NMDA receptor): 5.2 nM

Structure (SMILES): CN(C(=N)Nc1cccc2ccccc12)c1cccc(F)c1
- logP [1]: 2.31
- Ki (Glutamate NMDA receptor): 839 nM

Structure (SMILES): CSc1ccc(Cl)c(NC(=N)N(C)c2cc(C)cc(C)c2)c1
- logP [1]: 3.12
- Ki (Glutamate NMDA receptor): 14 nM

Structure (SMILES): CCc1cccc(N(C)C(=N)Nc2cc(SC)ccc2Cl)c1
- logP [1]: 3
- Ki (Glutamate NMDA receptor): 6.28 nM

Structure (SMILES): CSc1cccc(N(C)C(=N)Nc2cc(SC)ccc2Cl)c1 [CNS-5161]
- logP [1]: 2.68
- Ki (Glutamate NMDA receptor): 1.87 nM
